This is an account of results in PubChem BioAssay AID624080 (The Scripps Research Institute Molecular Screening Center, 2012).

The subject of assay [1] is VIM-2 P. aeruginosa PA641 growth with imipenem, OD590. Nature of the assay: growth inhibition synergy with imipenem, VIM-2 bacteria – clinical strain PA641, MIC, late-stage follow-up (AID 624080). Summed up: (§1)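 Buffer or medium: cation-adjusted Mueller-Hinton broth. Dosing: test compound two-fold series along rows, checkerboard with imipenem. Also added: imipenem in two-fold series along plate columns. Detection: turbidity by absorbance at 590 nm. Incubation: ≥18 h at 37 °C, aerobic.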

Assay in assay [2]: as above
The note with it: VIM-2 P. aeruginosa PA641 growth with imipenem, OD590; measured here: max imipenem fold potentiation; stronger effect = higher value. Summed up: as §1

Where “and” joins values, the source holds several entries; their conditions need not be identical. Equal entries are not always repeated. Calls of active or inactive are those of the source.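 The calls were made as follows: active = compound whose MIC, giving a fourfold drop in bacterial growth, is 10 µM or lower; inactive = the rest.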 A value given as a limit tells only on which side of the number the result lay.

The MIC is the least concentration at which growth counts as inhibited. Turning to `O=C(O)CN1C(=O)/C(=C/c2c(Cl)cccc2Cl)SC1=S`, in assay [1], the MIC was > 100 µM (inactive). In the case of `CN1CCN(NC(=O)CN2C(=O)/C(=C/c3c(Cl)ccc(Cl)c3Cl)SC2=S)CC1`, the MIC in assay [1] was > 50 µM (inactive). Further, in assay [2], the fold potentiation is 4 and 2. For `O=C(CN1C(=O)/C(=C/c2c(Cl)ccc(Cl)c2Cl)SC1=S)NCc1ccccn1`, in assay [1], the MIC is > 50 µM (inactive). Regarding `O=C(CN1C(=O)/C(=C/c2c(Cl)cccc2Cl)SC1=S)NN1CCNCC1`, the MIC in assay [1] is > 50 µM (inactive). Also, in assay [2], the fold potentiation is 2. Consider `O=C(CN1C(=O)/C(=C/c2c(Cl)cccc2Cl)SC1=S)NN1CCN(C(=O)c2ccccc2)CC1`, for which the MIC in assay [1] is > 50 µM (inactive). In the case of `CN1CCN(C(=O)CN2C(=O)/C(=C/c3c(Cl)ccc(Cl)c3Cl)SC2=S)CC1`, the MIC in assay [1] is > 50 µM (inactive). The fold potentiation in assay [2] was 4. The matching figures for `CN1CCN(NC(=O)CN2C(=O)/C(=C/c3c(Cl)cccc3Cl)SC2=S)CC1`: > 100 µM (inactive) and 2. For the compound `CC(C)(C)OC(=O)N1CCN(NC(=O)CN2C(=O)/C(=C/c3c(Cl)ccc(Cl)c3Cl)SC2=S)CC1`, in assay [1], the MIC is > 50 µM (inactive). On to `O=C(CN1C(=O)/C(=C/c2c(Cl)ccc(Cl)c2Cl)SC1=S)NN1CCNCC1`, for which the MIC in assay [1] was > 50 µM (inactive). For the same compound, the fold potentiation in assay [2] came out at 2. For `O=C(CN1C(=O)/C(=C/c2c(Cl)cccc2Cl)SC1=S)NCc1ccccn1`, the MIC in assay [1] is > 100 µM (inactive). Also, the fold potentiation in assay [2] amounted to 2.

As for `CC(C)(C)OC(=O)N1CCN(NC(=O)CN2C(=O)/C(=C/c3c(Cl)cccc3Cl)SC2=S)CC1`, in assay [1], the MIC is > 100 µM (inactive). For `CN1CCN(NC(=O)CN2C(=O)/C(=C/c3c(F)cccc3C(F)(F)F)SC2=S)CC1`, in assay [1], the MIC was > 50 µM (inactive). Still for that read-out and setting: for `O=C(CN1C(=O)/C(=C/c2c(Cl)cccc2Cl)SC1=S)NN1CCCCC1` the value was > 100 µM (inactive); for `O=C(CN1C(=O)/C(=C/c2c(Cl)ccc(Cl)c2Cl)SC1=S)NN1CCCCC1`, > 50 µM (inactive). As for `CN1CCN(NC(=O)CN2C(=O)/C(=C/c3c(C(F)(F)F)ccc(Cl)c3Cl)SC2=S)CC1`, the MIC in assay [1] was > 50 µM (inactive). Moreover, the fold potentiation in assay [2] came out at 4.

Regarding `CN1CCN(NC(=O)CN2C(=O)/C(=C/c3c(Cl)ccc(C(F)(F)F)c3Cl)SC2=S)CC1`, the MIC in assay [1] is > 50 µM (inactive). Moreover, in assay [2], the fold potentiation stood at 2. Consider `CCN(CC)OC(=O)CN1C(=O)/C(=C/c2c(Cl)cccc2Cl)SC1=S`, for which the MIC in assay [1] was > 100 µM (inactive). On the same count and under the same terms, next, `CN1CCN(NC(=O)CN2C(=O)/C(=C/c3c(F)cccc3Cl)SC2=S)CC1`: > 50 µM (inactive). As for `CC(=O)N1CCN(NC(=O)CN2C(=O)/C(=C/c3c(Cl)cccc3Cl)SC2=S)CC1`, in assay [1], the MIC is > 50 µM (inactive). Also, the fold potentiation in assay [2] was determined as 2. Take `O=C(CN1C(=O)/C(=C/c2c(Cl)cccc2Cl)SC1=S)NN1CCN(Cc2ccccc2)CC1`: the MIC in assay [1] was > 50 µM (inactive).
